Results published in ChEMBL document CHEMBL3526140, “Prediction of human intestinal absorption of the prodrug temocapril by in situ single-pass perfusion using rat intestine with modified hydrolase activity” (Drug Metab Dispos, 2011).

What was measured:
Jejunum [1] = assay: Intracellular drug level in Wistar rat jejunum assessed as temocaprilat level pre-perfused with 400 uM CES inhibitor BNPP at 100 uM at pH 6.4 by in-situ single-pass perfusion method; type: ADME, tissue-based; settings: in vivo, pH 6.4, 100 µM
How it was run: (§1)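 Same in situ jejunal single-pass perfusion, with carboxylesterase blocked by pre-perfusing the lumen with 400 µM BNPP for 40 min. Then 100 µM drug in luminal phosphate buffer (pH 5.4 or 6.4) at 0.2 ml/min. Vascular Krebs–Henseleit (pH 7.4) at 2.5 ml/min. Luminal, vascular and tissue levels measured by HPLC. Rates are luminal disappearance and appearance in lumen or mesenteric vein. Mean ± S.D., n = 3.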

[2] = Drug hydrolysis in perfused Wistar rat jejunal S9 fraction at 500 uM assessed per mg protein; type: ADME, Jejunum; settings: s9, 500 µM
How it was run: (§2)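 Jejunal mucosal homogenate or S9 (HEPES pH 7.4/KCl) taken from intact jejunum, or after 40 min perfusion with or without 400 µM BNPP. Protein at 400 µg/ml incubated at 37°C with 500 µM drug. Added BNPP (100 or 1000 µM) pre-incubated 5 min. Temocaprilat formed measured by HPLC and given as nmol/min/mg protein and % of control. Mean ± S.D., n = 4.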

Jejunum [3] = assay: Apparent absorption clearance in Wistar rat jejunum at 100 uM at pH 5.4 by in-situ single-pass perfusion method; type: ADME, tissue-based; settings: in vivo, pH 5.4, 100 µM
How it was run: (§3)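 Rats fasted 18–24 h, anesthetized with intraperitoneal pentobarbital. Isolated cannulated jejunal segment kept at 37°C in Krebs–Henseleit buffer with 3% BSA and 10 mM glucose. Vascular perfusion with Krebs–Henseleit (pH 7.4) at 2.5 ml/min. Lumen perfused at 0.2 ml/min with phosphate buffer (pH 5.4, 6.4 or 7.4) containing 100 µM drug plus FD-4. Luminal and vascular samples assayed by HPLC (UV 258 nm). Parameters normalized to 10 cm intestine. Mean ± S.D., n = 3–6.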

[4] = Ratio of Vmax to Km for drug jejunal in Wistar rat jejunal S9 fraction assessed per mg protein
Jejunum [5] = assay: Apparent absorption clearance in Wistar rat jejunum pre-perfused with 400 uM CES inhibitor BNPP at 100 uM at pH 6.4 by in-situ single-pass perfusion method; type: ADME; settings: in vivo, pH 6.4, 100 µM; how it was run: as §1
[6] = Permeability in Wistar rat jejunum at 100 uM at pH 6.4 by in-situ single-pass perfusion method; type: ADME, tissue-based; settings: other: in-situ single-pass perfusion of the jejunum, read-out: Peff (converted)
How it was run: (§4)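 Rats fasted 18–24 h and anesthetized with intraperitoneal pentobarbital. Jejunal loop perfused at 0.2 ml/min with phosphate buffer (pH 5.4, 6.4 or 7.4) containing 100 μM drug and FD-4 (0.1 mg/ml). Vascular perfusate was Krebs–Henseleit bicarbonate buffer (pH 7.4) at 2.5 ml/min, segment kept at 37°C. Drug and metabolite measured by HPLC (UV 258 nm). Peff normalized to 10 cm intestine; mean ± S.D., n = 3–6.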

Jejunum [7] = assay: Drug hydrolysis in intact Wistar rat jejunum mucosal homogenate at 500 uM assessed per mg protein; type: ADME, tissue-based; settings: tissue homogenate; how it was run: as §2
Jejunum [8] = assay: Drug uptake in Wistar rat jejunum pre-perfused with 400 uM CES inhibitor BNPP assessed as rate of temocaprilat disappearance at 100 uM at pH 6.4 by in-situ single-pass perfusion method; type: ADME, tissue-based; settings: in vivo, pH 6.4, 100 µM; how it was run: as §1
[9] = Permeability in Wistar rat jejunum pre-perfused with 400 uM CES inhibitor BNPP at 100 uM at pH 5.4 by in-situ single-pass perfusion method; type: ADME, tissue-based; settings: other: in-situ single-pass perfusion of the jejunum, pH 5.4, with BNPP (CES inhibitor) 400 uM, read-out: Peff (converted)
How it was run: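 Fasted, pentobarbital-anesthetized rats. Jejunum pre-perfused with BNPP (400 µM) for 40 min to inhibit CES. Lumen then perfused at 0.2 ml/min with 100 μM drug in phosphate buffer (pH 5.4 or 6.4). Vascular side received Krebs–Henseleit buffer (pH 7.4) at 2.5 ml/min. Luminal drug quantified by HPLC; Peff normalized to 10 cm segment; mean ± S.D., n = 3.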

[10] = Ratio of Vmax to Km for drug hydrolysis in Wistar rat duodenal S9 fraction assessed per mg protein; type: ADME, Duodenum
How it was run: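 Duodenal or jejunal mucosal S9 (9000 g supernatant) in 50 mM HEPES pH 7.4, pre-incubated 5 min at 37°C. Substrate added at 10–500 µM final in 1% DMSO and incubated 20 min; stopped with acetonitrile. Temocaprilat formation measured by HPLC. Km and Vmax from nonlinear Michaelis–Menten fit; intrinsic clearance as Vmax/Km; mean ± S.D.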

Jejunum [11] = assay: Drug uptake in Wistar rat jejunum pre-perfused with 400 uM CES inhibitor BNPP assessed as rate of drug disappearance at 100 uM at pH 5.4 by in-situ single-pass perfusion method; type: ADME, tissue-based; settings: in vivo, pH 5.4, 100 µM; how it was run: as §1
Jejunum [12] = assay: Drug hydrolysis in perfused Wistar rat jejunum mucosal homogenate at 500 uM assessed per mg protein in presence of 400 uM CES inhibitor BNPP; type: ADME, tissue-based; settings: tissue homogenate; how it was run: as §2
Jejunum [13] = assay: Drug uptake in Wistar rat jejunum pre-perfused with 400 uM CES inhibitor BNPP assessed as rate of drug appearance at 100 uM at pH 6.4 by in-situ single-pass perfusion method; type: ADME, tissue-based; settings: in vivo, pH 6.4, 100 µM; how it was run: as §1
Jejunum [14] = assay: Intracellular drug level in Wistar rat jejunum treated with Temocaprilat at 100 uM at pH 5.4 by in-situ single-pass perfusion method; type: ADME, tissue-based; settings: in vivo, pH 5.4, 100 µM
[15] = Partition coefficient, log P between n-octanol and phosphate buffer at pH 7.4; type: physicochemical
Jejunum [16] = assay: Apparent absorption clearance in Wistar rat jejunum pre-perfused with 400 uM CES inhibitor BNPP at 100 uM at pH 5.4 by in-situ single-pass perfusion method; type: ADME, tissue-based; settings: in vivo, pH 5.4, 100 µM; how it was run: as §1
[17] = Drug hydrolysis in intact Wistar rat jejunal S9 fraction at 500 uM assessed per mg protein in presence of 1000 uM CES inhibitor BNPP; type: ADME, Jejunum; settings: s9, 500 µM; how it was run: as §2
Jejunum [18] = assay: Drug uptake in Wistar rat jejunum pre-perfused with 400 uM CES inhibitor BNPP assessed as rate of drug disappearance at 100 uM at pH 6.4 by in-situ single-pass perfusion method; type: ADME, tissue-based; settings: in vivo; how it was run: as §1
Jejunum [19] = assay: Intracellular drug level in Wistar rat jejunum assessed as temocaprilat level pre-perfused with 400 uM CES inhibitor BNPP at 100 uM at pH 5.4 by in-situ single-pass perfusion method; type: ADME, tissue-based; settings: in vivo, pH 5.4, 100 µM; how it was run: as §1
Jejunum [20] = assay: Apparent hydrolytic clearance in Wistar rat jejunum at 100 uM at pH 5.4 by in-situ single-pass perfusion method; type: ADME, tissue-based; settings: in vivo, pH 5.4, 100 µM; how it was run: as §3
[21] = Drug hydrolysis in Wistar rat duodenal S9 fraction assessed as rate of hydrolysis per mg protein; type: ADME, Duodenum
How it was run: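 Duodenal or jejunal mucosa from fasted rats homogenized in 50 mM HEPES (pH 7.4) with 1.15% KCl; S9 is the 9000 g supernatant. S9 pre-incubated 5 min at 37°C, then drug added at 10–500 µM final (1% DMSO). Run for 20 min, stopped with acetonitrile, temocaprilat formed measured by HPLC. Km and Vmax from Michaelis–Menten nonlinear fit. Inhibitor (1 mM BNPP) pre-incubated 5 min. Results as % of control.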

Jejunum [22] = assay: Drug uptake in Wistar rat jejunum pre-perfused with 400 uM CES inhibitor BNPP assessed as rate of temocaprilat disappearance at 100 uM at pH 5.4 by in-situ single-pass perfusion method; type: ADME, tissue-based; settings: in vivo, pH 5.4, 100 µM; how it was run: as §1
[23] = Permeability in Wistar rat jejunum at 100 uM at pH 5.4 by in-situ single-pass perfusion method; type: ADME, tissue-based; settings: other: in-situ single-pass perfusion of the jejunum, read-out: Peff (converted); how it was run: as §4
Jejunum [24] = assay: Apparent absorption clearance in Wistar rat jejunum at 100 uM at pH 7.4 by in-situ single-pass perfusion method; type: ADME, tissue-based; settings: in vivo, pH 7.4, 100 µM; how it was run: as §3
Jejunum [25] = assay: Intracellular drug level in Wistar rat jejunum pre-perfused with 400 uM CES inhibitor BNPP at 100 uM at pH 6.4 by in-situ single-pass perfusion method; type: ADME, tissue-based; settings: in vivo, pH 6.4, 100 µM; how it was run: as §1
Jejunum [26] = assay: Apparent absorption clearance in Wistar rat jejunum at 100 uM at pH 6.4 by in-situ single-pass perfusion method; type: ADME, tissue-based; settings: in vivo; how it was run: as §3
Jejunum [27] = assay: Intracellular drug level in Wistar rat jejunum at 100 uM at pH 7.4 by in-situ single-pass perfusion method; type: ADME, tissue-based; settings: in vivo, pH 7.4, 100 µM; how it was run: as §3

Compound: CCOC(=O)[C@H](CCc1ccccc1)N[C@H]1CS[C@H](c2cccs2)CN(CC(=O)O)C1=O [TEMOCAPRIL]
- Drug uptake (Jejunum [1]): 14.6 nmol/g
- Drug degradation [2]: 4.28 nmol/min
- CL(app) (Jejunum [3]): 3.59 µL/min
- Vmax/Km [4]: 108 µL/min
- CL(app) (Jejunum [5]): 7.64 µL/min
- Papp at 100 µM [6]: 57.2 ×10⁻⁶ cm/s
- Drug degradation (Jejunum [7]): 4.17 nmol/min
- CL (Jejunum [8]): 1.17 nmol/min
- Papp at 100 µM [9]: 49.8 ×10⁻⁶ cm/s
- Vmax/Km [10]: 109 µL/min
- CL (Jejunum [11]): 2.98 nmol/min
- Drug degradation (Jejunum [12]): 2.05 nmol/min
- CL (Jejunum [13]): 0.696 nmol/min
- Drug uptake (Jejunum [14]): 34.2 nmol/g
- logD [15]: 0.1
- CL(app) (Jejunum [16]): 10.6 µL/min
- Drug degradation [17]: 0.488 nmol/min
- CL (Jejunum [18]): 2.44 nmol/min
- Drug uptake (Jejunum [19]): 17 nmol/g
- CL (Jejunum [20]): 34.4 µL/min
- Vmax [21]: 5.2 nmol/min/mg
- CL (Jejunum [22]): 1.01 nmol/min
- Papp at 100 µM [23]: 76 ×10⁻⁶ cm/s
- CL(app) (Jejunum [24]): 1.23 µL/min
- Drug uptake (Jejunum [25]): 15.4 nmol/g
- CL(app) (Jejunum [26]): 1.59 µL/min
- Drug uptake (Jejunum [27]): 1.02 nmol/g
